Experiment: Toxicity liver stage against HepG2, at 10uM
Type: cell-based
Set-up: test concentration 10 uM, cell line HepG2-A16-CD81EGFP
Conditions: human, HepG2-A16-CD81EGFP cells; read-out: INHIBITION
In short: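 Uninfected HepG2-A16-CD81EGFP cells, 3 × 10^3 per well, 1536-well, plated on prespotted compound at 10 μM final, parasite-free screening media added to match infected plates; puromycin 10 μM positive, DMSO 0.5% negative; run in parallel with 48 h PbLuc assay at 37 °C, 5% CO2; viability by CellTiter-Glo luminescence, normalized to controls.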

COc1cc(-c2nc(N)n[nH]2)cc(OC)c1OC
cytotoxicity at 10 µM: -10.2%

Cn1ccc(C(=O)NCCOc2ccc(C(C)(C)C)cc2)cc1=O
cytotoxicity at 10 µM: 9.71%

COCCOc1ccnc(-c2noc([C@@H]3CCCN3C(C)C)n2)c1
cytotoxicity at 10 µM: -12.7%

Cc1ccc(S(=O)(=O)NC[C@H]2OC[C@@H](NCc3ccccc3)[C@@H]2O)cc1
cytotoxicity at 10 µM: -1.73%

COc1ccc(CN2CC[C@@]3(C2)[C@H](O)CN(C)S3(=O)=O)cc1F
cytotoxicity at 10 µM: -7.86%

Cc1cc(NC(=O)C(C#N)Cc2cnn(C)c2C)no1 (stereo not given)
cytotoxicity at 10 µM: 4.58%

CC(=O)c1sc2nc3c(c(C(F)(F)F)c2c1N)CN(C(C)=O)CC3
cytotoxicity at 10 µM: -26%

CCOCCNS(=O)(=O)c1ccc2c3c1CCCN3C(=O)CO2
cytotoxicity at 10 µM: 7.9%

CCCN(CCC)c1ncc(S(=O)(=O)c2ccc(C)cc2)c(N)n1
cytotoxicity at 10 µM: 3.19%

COCCCN1CC2(CCCCN2C(=O)c2ccsc2)CC1=O (stereo not given)
cytotoxicity at 10 µM: 5.03%

CN(C)CC1(O)CCN(C(=O)Cc2ccc3c(c2)CCCC3)C1 (stereo not given)
cytotoxicity at 10 µM: -7.75%

Cc1cc(C(=O)N2CCCC(c3cc(=O)nc4n3CCC4)C2)on1 (stereo not given)
cytotoxicity at 10 µM: -1.28%

Cc1cc(NC2CC3(CCN(Cc4cscn4)C3)C2)ncn1 (stereo not given)
cytotoxicity at 10 µM: -2.13%

CCn1ncc(CN2CCC(c3ncc(Cl)cc3S(C)(=O)=O)CC2)c1C
cytotoxicity at 10 µM: 3.5%

Cc1cncc(C2CCN(Cc3ccsc3)CC2)n1
cytotoxicity at 10 µM: 4.86%

Cc1cc(C)n(CCNC(=O)c2cc(C3CC3)n[nH]2)n1
cytotoxicity at 10 µM: 7.39%

CS(=O)(=O)c1cn[nH]c1C1CCCN(C(=O)CN2CCOCC2)C1 (stereo not given)
cytotoxicity at 10 µM: -22.8%

CC(=O)N1CCCC(c2ccc(N3CCN(C)CC3)cn2)C1 (stereo not given)
cytotoxicity at 10 µM: -28.9%

OCCN1CCCC(c2nccnc2Oc2ccc(F)cc2)C1 (stereo not given)
cytotoxicity at 10 µM: 25.6%

CCCn1ccnc1CN1CCN(C2CCOCC2)CC(C(N)=O)C1 (stereo not given)
cytotoxicity at 10 µM: -24.4%

Cc1nc(Nc2ccccn2)cc(C2CCCN2C2CCOCC2)n1 (stereo not given)
cytotoxicity at 10 µM: -18.1%

CN1CCCC[C@@H]2[C@H]1[C@@H](c1ccccc1)CCN2C(=O)c1ccccn1
cytotoxicity at 10 µM: -14.7%

Cn1nc(C2CCCN(Cc3ccc(F)cc3F)C2)c2nccnc21 (stereo not given)
cytotoxicity at 10 µM: -8.46%

Cc1nccn1CC1CCCN(C(=O)c2cnn(C)c2)C1 (stereo not given)
cytotoxicity at 10 µM: -6.44%

O=C(c1ccncc1)N1Cc2ccccc2OC2(CCOCC2)C1
cytotoxicity at 10 µM: -1.03%

N#CCCSc1nnc(Cc2ccccc2F)o1
cytotoxicity at 10 µM: -11.7%

CC(C)(C)c1ncc(C(=O)NCc2ccccc2CN2CCCC2)s1
cytotoxicity at 10 µM: -8.98%

Cc1nnc2n1CCN(C(=O)C1CCC(n3cccc3)CC1)C2 (stereo not given)
cytotoxicity at 10 µM: -1.05%

CCc1ocnc1C(=O)N1CCN(c2nncc3ccccc23)CC1
cytotoxicity at 10 µM: 6.61%

CN(C)C(=O)Cc1ccccc1NCc1nc(Cc2ccccc2)no1
cytotoxicity at 10 µM: 1.9%

Cc1nonc1NC(=O)CCn1cc(Br)ccc1=O
cytotoxicity at 10 µM: 0.297%

CS(=O)(=O)CCNC(=O)NCCc1cc2ccccc2o1
cytotoxicity at 10 µM: 2.8%

CCc1ccc(C(=O)NC2CCCN(c3ccn(C)n3)C2=O)o1 (stereo not given)
cytotoxicity at 10 µM: -2.43%

Cc1csc(CNC(=O)N(C)Cc2ccc([S+](C)[O-])cc2)n1 (stereo not given)
cytotoxicity at 10 µM: 4.53%

CC1CCN(C(=O)c2sccc2-n2cnnn2)CC1
cytotoxicity at 10 µM: 9.33%

Cc1cnn(Cc2ccc(NC(=O)N3CCCC3)cc2)c1
cytotoxicity at 10 µM: 1.18%

Cc1cc(C2CCCN(C(=O)c3ccc(OCC4CC4)nc3)C2)n[nH]1 (stereo not given)
cytotoxicity at 10 µM: -12.9%

O=C(NCc1ccc(CN2CCCC2)cc1)NCc1ccon1
cytotoxicity at 10 µM: -0.145%

CCN(CC)CCSc1ncnc2[nH]ncc12
cytotoxicity at 10 µM: -4.44%

CC(C)COc1cncc(NCC(O)c2ccco2)n1 (stereo not given)
cytotoxicity at 10 µM: -2.85%

CC(C)C(=O)N1CCCC1C(=O)Nc1cc(C(F)(F)F)ccc1F (stereo not given)
cytotoxicity at 10 µM: -0.359%

CC(C)(C)OC(=O)N1CCC[C@H](NCC2CCOCC2)C1
cytotoxicity at 10 µM: -0.678%

NS(=O)(=O)CC1CCN(c2ncccc2C(F)(F)F)CC1
cytotoxicity at 10 µM: -3.16%

CN1CCN(S(C)(=O)=O)c2cc(F)ccc21
cytotoxicity at 10 µM: -1.15%

O=S(=O)(N1CCCCCC1)N1CCc2sccc2C1
cytotoxicity at 10 µM: -5.6%

N#Cc1nccnc1N1CCC(COCc2ccccc2)C1 (stereo not given)
cytotoxicity at 10 µM: 7.78%

Cc1ccccc1C1(CN)CCOCC1
cytotoxicity at 10 µM: 7.93%

Cc1cnn(CC2CCCCN2C(=O)c2sccc2C#N)c1 (stereo not given)
cytotoxicity at 10 µM: 0.185%

NC(=O)NC(CC(=O)NCCc1cccc(F)c1)c1ccccc1 (stereo not given)
cytotoxicity at 10 µM: -0.862%

CCc1nsc(N2CCCN(C(=O)c3ccsc3)CC2)n1
cytotoxicity at 10 µM: 5.73%

CC(C)(C)c1nc(CNC2CCN(S(C)(=O)=O)CC2)cs1
cytotoxicity at 10 µM: -2.34%

O=C(CCCNC(=O)Nc1ccc(F)cc1)Nc1cn[nH]c1
cytotoxicity at 10 µM: 9.37%

CN1CCOC(C(=O)N2CCC3(CCCCC3)C2)C1 (stereo not given)
cytotoxicity at 10 µM: 5.41%

COc1ccc(Cc2nnc3n2N=C(C(C)(C)C)CS3)cc1
cytotoxicity at 10 µM: 10.7%

COC(=O)c1ccc(C(=O)NS(=O)(=O)c2cncc(Br)c2)cc1
cytotoxicity at 10 µM: 9.95%

CC(C)C(NC(=O)NCC1(CO)CC1)c1nnc2n1CCC2 (stereo not given)
cytotoxicity at 10 µM: -6.11%

CCS(=O)(=O)N1Cc2nccn2CC(Cn2cncn2)C1 (stereo not given)
cytotoxicity at 10 µM: 7.21%

CN(C)CCNCC1COCc2c(-c3ccnn3C)nnn2C1 (stereo not given)
cytotoxicity at 10 µM: -99.9%

O=C(CC1CC1)N1Cc2nccn2CC(CN2CCCC2)C1 (stereo not given)
cytotoxicity at 10 µM: -67.7%

Cc1nc2c(c(NC3CC3)n1)CCN(C(=O)C(C)(C)O)CC2
cytotoxicity at 10 µM: 4.24%

C[C@@H](CO)Nc1cc(-c2cn[nH]c2)ncn1
cytotoxicity at 10 µM: -10.6%

Cc1ncc(-c2ccnc(N3CCC[C@@H]3CO)n2)c(-c2cccnc2)n1
cytotoxicity at 10 µM: -8.49%

Cc1nc(CN(C)C(=O)C2CCC(=O)N(CCN(C)C)C2)cs1 (stereo not given)
cytotoxicity at 10 µM: 8.08%

CCN1CCCC1Cn1ccc2ccc(C(=O)OC)cc2c1=O (stereo not given)
cytotoxicity at 10 µM: -7.86%

Cc1c[nH]c(CN(C)C(=O)CCn2cnc3ccccc32)n1
cytotoxicity at 10 µM: 9.67%

CN(Cc1cccc(CCN)c1)Cc1cccc2ncccc12
cytotoxicity at 10 µM: 7.82%

Cc1cc(C)c(C(=O)NC2CCCc3nc(N(C)C)ncc32)cc1C (stereo not given)
cytotoxicity at 10 µM: -1.25%

Cn1c(N2CCOCC2)nc2cc(C(=O)NCC(F)(F)F)ccc21
cytotoxicity at 10 µM: 1.85%

CCCc1noc(C2CC(=O)N(CCN(C)C)C2)n1 (stereo not given)
cytotoxicity at 10 µM: 5.48%

COCCC(=O)N[C@H]1CN(c2nc(C)c3c(n2)CCCC3)C[C@@H]1C1CC1
cytotoxicity at 10 µM: -12.8%

CC(C)N1CC2(CCC1=O)CCN(c1ccnc3ccccc13)CC2
cytotoxicity at 10 µM: 3.2%

CN(Cc1csc(-c2cccs2)n1)C(=O)CCn1ccc(=O)[nH]c1=O
cytotoxicity at 10 µM: 4.71%

CN(CCc1ccccn1)[C@@H]1CCN(c2cccc(C#N)n2)C[C@H]1O
cytotoxicity at 10 µM: -13.9%

CC(CCc1ccccc1)NC(=O)CN1CCOCC1 (stereo not given)
cytotoxicity at 10 µM: 4.17%

CSc1ccc2cc(CN(C)CCc3cn[nH]c3)c(=O)[nH]c2c1
cytotoxicity at 10 µM: -7.23%

NC(=O)c1csc(N2C[C@@H](CN3CCOCC3)[C@@H](CO)C2)n1
cytotoxicity at 10 µM: 2.97%

Cc1cc(C)n(CC(=O)N2CCCCC2CCN(C)C)c(=O)n1 (stereo not given)
cytotoxicity at 10 µM: -14.7%

CC(C)(C)c1nc(CN2CCN(C(=O)c3cnccn3)CC2)cs1
cytotoxicity at 10 µM: -5.92%

Cc1c(F)cc(C(=O)O)cc1S(=O)(=O)Nc1ccccc1
cytotoxicity at 10 µM: -4.54%

O=C(c1cccnc1O)N1CCN(CCc2cccs2)CC1
cytotoxicity at 10 µM: -8.86%

Cc1cc(CN2CCCCC2Cn2cncn2)no1 (stereo not given)
cytotoxicity at 10 µM: -8.89%

CCCn1nc2c(cc1=O)CN(Cc1nc(-c3ccco3)no1)CC2
cytotoxicity at 10 µM: -7.69%

CC(O)CN1CCN(C(=O)Cc2ccccc2Cl)CC1 (stereo not given)
cytotoxicity at 10 µM: -9.6%

COc1ccc(-n2ccc(C(=O)N3CCN(C)CC3C)n2)cc1 (stereo not given)
cytotoxicity at 10 µM: -11.2%

CC(=O)N1CCCN(C(=O)NCc2cc[nH]n2)CC1
cytotoxicity at 10 µM: -6.44%

CCN(CC1CCOC1)C(=O)Nc1ccc(-n2cncn2)nc1 (stereo not given)
cytotoxicity at 10 µM: -6.92%

COc1cc(C)nc(N2CCN(C(=O)COCC(F)(F)F)CC2)n1
cytotoxicity at 10 µM: -9.62%

Cc1cc(C)n(CC(=O)N2CCC(NS(C)(=O)=O)CC2)n1
cytotoxicity at 10 µM: 3.18%

COc1cc(CNC(=O)Nc2cc(C(F)(F)F)c[nH]c2=O)ccn1
cytotoxicity at 10 µM: 1.53%

COc1cc(CNc2cnn(C)c2)cc2c1OCCO2
cytotoxicity at 10 µM: -10.8%

Cc1cc(CN2CCN(C(=O)NC(C)c3cccnc3)CC2)on1 (stereo not given)
cytotoxicity at 10 µM: -7.93%

Cc1cc(C)n(CC2CCCN2C(=O)CCc2cscn2)n1 (stereo not given)
cytotoxicity at 10 µM: -10.4%

O=C1CC(N(C(=O)c2ccc3[nH]c4c(c3c2)CCCC4)C2CC2)C(=O)N1 (stereo not given)
cytotoxicity at 10 µM: -3.79%

Cc1cc(C(=O)N2CCCC(c3noc(C)n3)C2)[nH]n1 (stereo not given)
cytotoxicity at 10 µM: -6.67%

CC(C)(C)c1cn2nc(N3CCOC(Cn4cncn4)C3)sc2n1 (stereo not given)
cytotoxicity at 10 µM: -2.63%

COc1ccc(CN2C[C@@H]3COC[C@]3(CN(C)C)C2)cc1
cytotoxicity at 10 µM: -1.75%

O=C([C@H]1CC[C@@H]2[C@@H](CCN2C2CCCCC2)O1)N1CCOCC1
cytotoxicity at 10 µM: 7.19%

Cc1cnc(CN(C)C2CCN(CC(=O)Nc3nncs3)C2)o1 (stereo not given)
cytotoxicity at 10 µM: 1.76%

O=S(=O)(C1CC1)N1CCC2(CC1)CN(Cc1ccccn1)CCO2
cytotoxicity at 10 µM: -0.358%

Cn1ccnc1C(=O)NC[C@@H]1OC[C@H]2CN(CC3CC3)CC[C@H]21
cytotoxicity at 10 µM: -115%

O=C(NC[C@]12COC[C@H]1CN(Cc1cccs1)C2)c1ccsc1
cytotoxicity at 10 µM: -0.629%

Cc1cccc(CN2CCC3(CC2)CC(c2cccnc2)C(=O)N3C)n1 (stereo not given)
cytotoxicity at 10 µM: 7.53%

CS(=O)(=O)c1cncnc1C1CCCNC1 (stereo not given)
cytotoxicity at 10 µM: -8.33%

COc1cc(N2C[C@H]3CCC[C@@H](CN(C)C4CC4)[C@H]3C2)ncn1
cytotoxicity at 10 µM: -73%

CNC(=O)[C@H]1C[C@@H]2CN(C(=O)c3ccncc3)C[C@@H]2N1S(C)(=O)=O
cytotoxicity at 10 µM: -5.98%

Cn1cccc1C(=O)NCc1cnc2n1CCN(CC1CCOCC1)C2
cytotoxicity at 10 µM: -105%

COc1cccc(CNC(C)Cn2cccn2)c1OC (stereo not given)
cytotoxicity at 10 µM: -4.84%

Cc1cccc(CN2CCC3(CCN(c4ccccn4)C3)C2=O)c1 (stereo not given)
cytotoxicity at 10 µM: 9.3%

CN(C)CCO[C@@H]1CC[C@H]2[C@H]1OCCN2C(=O)c1ccnnc1
cytotoxicity at 10 µM: -2.1%

CC(C)CC(=O)N1CC[C@@H]2[C@H](CC1)N(Cc1cccnc1)CCS2(=O)=O
cytotoxicity at 10 µM: 0.238%

Reference: ChEMBL document CHEMBL4513216, “Probing the Open Global Health Chemical Diversity Library for Multistage-Active Starting Points for Next-Generation Antimalarials” (ACS Infect Dis, 2020)
